Measured values reported in ChEMBL document CHEMBL1147202, “Novel selective human melanocortin-3 receptor ligands: use of the 4-amino-1,2,4,5-tetrahydro-2-benzazepin-3-one (Aba) scaffold” (Bioorg Med Chem Lett, 2007).

Assays:
[1] = target: T1, Melanocyte-stimulating hormone receptor (Homo sapiens, UniProt Q01726); experiment: Maximum effect on human MC1R expressed in HEK293 cells assessed as intracellular cAMP accumulation at 0.0001 to 10 uM; type: functional, cell-based
Method in brief: (§1)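 Transfected HEK293 cells, grown in MEM with 10% FBS, seeded 48 h before assay (50,000 cells/well). Cells preincubated 1 min at 37 °C in Earle's balanced salt solution with IBMX, then exposed 3 min at 37 °C to peptide at 10−10 to 10−5 M. Reaction stopped with ice-cold Tris/EDTA and boiling for 7 min. cAMP in supernatant measured by [3H]cAMP/PKA competition against a standard curve. EC50 from nonlinear least-squares fit, two experiments in triplicate.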
Target sequence in this assay (Q01726 whole entry, looked up): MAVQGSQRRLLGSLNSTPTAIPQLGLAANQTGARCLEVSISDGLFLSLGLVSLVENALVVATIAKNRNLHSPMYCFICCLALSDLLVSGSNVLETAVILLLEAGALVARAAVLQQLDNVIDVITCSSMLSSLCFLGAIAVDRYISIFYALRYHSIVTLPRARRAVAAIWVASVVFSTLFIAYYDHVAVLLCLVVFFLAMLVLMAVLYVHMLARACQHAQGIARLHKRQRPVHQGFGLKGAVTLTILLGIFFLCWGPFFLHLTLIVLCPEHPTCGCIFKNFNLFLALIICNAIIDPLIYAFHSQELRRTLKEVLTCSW

[2] = target: T2, Melanocortin receptor 5 (Homo sapiens, UniProt P33032); experiment: Effect on human MC5R expressed in HEK293 cells assessed as intracellular cAMP accumulation; type: functional, cell-based; method in brief: as §1
[3] = target: T3, Melanocortin receptor 4 (Homo sapiens, UniProt P32245); experiment: Displacement of [125I]NDPalphaMSH from human MC4R expressed in HEK293 cells; type: cell-based
Method in brief: (§2)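 Whole HEK293 cells stably expressing the receptor, seeded 48 h before assay (50,000 cells/well), washed with MEM/25 mM bicarbonate. Cells lysed with NaOH/Triton X-100 and counted by gamma counting. IC50 from nonlinear least-squares fit, two experiments in triplicate.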

[4] = target: T1, Melanocyte-stimulating hormone receptor; experiment: Displacement of [125I]NDPalphaMSH from human MC1R expressed in HEK293 cells; type: cell-based; method in brief: as §2
Target sequence in this assay (Q01726 whole entry): as the sequence (Q01726 whole entry, looked up) above

[5] = target: T4, Melanocortin receptor 3 (Homo sapiens, UniProt P41968); experiment: Effect on human MC3R expressed in HEK293 cells assessed as intracellular cAMP accumulation; type: functional, cell-based; method in brief: as §1
[6] = target: T1, Melanocyte-stimulating hormone receptor; experiment: Effect on human MC1R expressed in HEK293 cells assessed as intracellular cAMP accumulation; type: functional, cell-based; method in brief: as §1
Target sequence in this assay (Q01726 whole entry): as the sequence (Q01726 whole entry, looked up) above

[7] = target: T3, Melanocortin receptor 4; experiment: Effect on human MC4R expressed in HEK293 cells assessed as intracellular cAMP accumulation; type: functional, cell-based; method in brief: as §1
[8] = target: T4, Melanocortin receptor 3; experiment: Displacement of [125I]NDPalphaMSH from human MC3R expressed in HEK293 cells; type: cell-based; method in brief: as §2
[9] = target: T2, Melanocortin receptor 5; experiment: Displacement of [125I]NDPalphaMSH from human MC5R expressed in HEK293 cells; type: cell-based; method in brief: as §2
[10] = target: T2, Melanocortin receptor 5; experiment: Maximum effect on human MC5R expressed in HEK293 cells assessed as intracellular cAMP accumulation at 0.0001 to 10 uM; type: functional, cell-based; method in brief: as §1
[11] = target: T4, Melanocortin receptor 3; experiment: Maximum effect on human MC3R expressed in HEK293 cells assessed as intracellular cAMP accumulation at 0.0001 to 10 uM; type: functional, cell-based; method in brief: as §1
[12] = target: T3, Melanocortin receptor 4; experiment: Maximum effect on human MC4R expressed in HEK293 cells assessed as intracellular cAMP accumulation at 0.0001 to 10 uM; type: functional, cell-based; method in brief: as §1

T4 sequence (P41968 whole entry): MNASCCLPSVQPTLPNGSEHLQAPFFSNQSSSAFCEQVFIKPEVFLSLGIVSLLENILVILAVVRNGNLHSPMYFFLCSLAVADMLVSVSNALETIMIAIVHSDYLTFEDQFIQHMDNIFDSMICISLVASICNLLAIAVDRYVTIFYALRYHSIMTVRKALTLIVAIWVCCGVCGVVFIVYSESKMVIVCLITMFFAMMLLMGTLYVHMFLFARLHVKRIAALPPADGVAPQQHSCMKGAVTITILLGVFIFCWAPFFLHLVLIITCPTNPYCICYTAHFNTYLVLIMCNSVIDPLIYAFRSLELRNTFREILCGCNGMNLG
T3 sequence (P32245 whole entry): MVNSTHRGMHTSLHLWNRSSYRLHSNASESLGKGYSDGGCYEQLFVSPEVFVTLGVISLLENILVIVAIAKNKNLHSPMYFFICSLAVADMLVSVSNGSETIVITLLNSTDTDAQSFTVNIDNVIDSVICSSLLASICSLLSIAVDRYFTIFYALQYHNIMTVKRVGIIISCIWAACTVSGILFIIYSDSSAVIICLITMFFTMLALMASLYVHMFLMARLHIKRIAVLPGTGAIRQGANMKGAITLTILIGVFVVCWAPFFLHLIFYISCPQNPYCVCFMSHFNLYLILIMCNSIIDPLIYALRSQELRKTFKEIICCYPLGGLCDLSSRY
T2 sequence (P33032 whole entry): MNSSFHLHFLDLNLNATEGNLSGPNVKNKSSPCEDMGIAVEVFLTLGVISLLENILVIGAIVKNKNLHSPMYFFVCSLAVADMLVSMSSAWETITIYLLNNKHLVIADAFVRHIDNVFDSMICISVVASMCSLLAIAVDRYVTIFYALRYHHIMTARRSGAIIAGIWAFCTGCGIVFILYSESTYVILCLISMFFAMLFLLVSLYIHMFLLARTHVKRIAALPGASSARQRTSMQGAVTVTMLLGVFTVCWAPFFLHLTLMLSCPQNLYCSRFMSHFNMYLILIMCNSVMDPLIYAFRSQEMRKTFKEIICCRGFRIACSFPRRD

CCCC[C@H](N)C(=O)N[C@H]1CC(=O)NCCCC[C@@H](C(N)=O)NC(=O)[C@H](Cc2c[nH]c3ccccc23)NC(=O)[C@H](CCCNC(=N)N)NC(=O)[C@@H](Cc2ccc3ccccc3c2)NC(=O)[C@H](Cc2cnc[nH]2)NC1=O
Activity [1]: 100%

CCCC[C@H](N)C(=O)N[C@H]1CC(=O)NCCCC[C@@H](C(N)=O)NC(=O)[C@H](Cc2c[nH]c3ccccc23)NC(=O)[C@H](CCCN=C(N)N)NC(=O)[C@@H](Cc2ccc(Cl)cc2)N2Cc3ccccc3CC(NC1=O)C2=O (stereo not given in full)
EC50 [2]: 0.18 µM | IC50 [3]: 2 µM | IC50 [4]: > 1 µM | EC50 [5]: > 1 µM | EC50 [6]: 0.9 µM | EC50 [7]: 3.2 µM | IC50 [8]: 0.029 µM | IC50 [9]: 0.123 µM

CCCC[C@H](N)C(=O)N[C@H]1CC(=O)NCCCC[C@@H](C(N)=O)NC(=O)[C@H](Cc2c[nH]c3ccccc23)NC(=O)[C@H](CCCNC(=N)N)NC(=O)[C@@H](Cc2ccc(Cl)cc2)N2Cc3ccccc3CC(NC1=O)C2=O (stereo not given in full)
Activity [10]: 45% | Activity [11]: 55% | Activity [12]: 33% | Activity [1]: 60%

CCCC[C@@H](NC(C)=O)C(=O)N[C@@H](CC(=O)O)C(=O)NC1Cc2ccccc2CN([C@@H](Cc2ccccc2)C(=O)N[C@@H](CCCNC(=N)N)C(=O)N[C@@H](Cc2c[nH]c3ccccc23)C(=O)N[C@@H](CCCCN)C(N)=O)C1=O (stereo not given in full)
Activity [10]: 0% | Activity [11]: 0% | Activity [12]: 0% | Activity [1]: 0%

CCCC[C@H](NC(C)=O)C(=O)N[C@@H](CC(=O)O)C(=O)N[C@H]1Cc2ccccc2CN([C@H](Cc2ccccc2)C(=O)N[C@@H](CCCN=C(N)N)C(=O)N[C@@H](Cc2c[nH]c3ccccc23)C(=O)N[C@@H](CCCCN)C(N)=O)C1=O
EC50 ([2]; hek293): > 10 µM | IC50 ([3]; hek293): > 10 µM | IC50 ([4]; hek293): > 10 µM | EC50 ([5]; hek293): > 10 µM | EC50 ([6]; hek293): > 10 µM | EC50 ([7]; hek293): > 10 µM | IC50 ([8]; hek293): > 10 µM | IC50 ([9]; hek293): > 10 µM
